Assay [1] concerns T1, Receptor-type tyrosine-protein kinase FLT3 (Homo sapiens), P36888 [N841I].
T1 sequence (whole entry): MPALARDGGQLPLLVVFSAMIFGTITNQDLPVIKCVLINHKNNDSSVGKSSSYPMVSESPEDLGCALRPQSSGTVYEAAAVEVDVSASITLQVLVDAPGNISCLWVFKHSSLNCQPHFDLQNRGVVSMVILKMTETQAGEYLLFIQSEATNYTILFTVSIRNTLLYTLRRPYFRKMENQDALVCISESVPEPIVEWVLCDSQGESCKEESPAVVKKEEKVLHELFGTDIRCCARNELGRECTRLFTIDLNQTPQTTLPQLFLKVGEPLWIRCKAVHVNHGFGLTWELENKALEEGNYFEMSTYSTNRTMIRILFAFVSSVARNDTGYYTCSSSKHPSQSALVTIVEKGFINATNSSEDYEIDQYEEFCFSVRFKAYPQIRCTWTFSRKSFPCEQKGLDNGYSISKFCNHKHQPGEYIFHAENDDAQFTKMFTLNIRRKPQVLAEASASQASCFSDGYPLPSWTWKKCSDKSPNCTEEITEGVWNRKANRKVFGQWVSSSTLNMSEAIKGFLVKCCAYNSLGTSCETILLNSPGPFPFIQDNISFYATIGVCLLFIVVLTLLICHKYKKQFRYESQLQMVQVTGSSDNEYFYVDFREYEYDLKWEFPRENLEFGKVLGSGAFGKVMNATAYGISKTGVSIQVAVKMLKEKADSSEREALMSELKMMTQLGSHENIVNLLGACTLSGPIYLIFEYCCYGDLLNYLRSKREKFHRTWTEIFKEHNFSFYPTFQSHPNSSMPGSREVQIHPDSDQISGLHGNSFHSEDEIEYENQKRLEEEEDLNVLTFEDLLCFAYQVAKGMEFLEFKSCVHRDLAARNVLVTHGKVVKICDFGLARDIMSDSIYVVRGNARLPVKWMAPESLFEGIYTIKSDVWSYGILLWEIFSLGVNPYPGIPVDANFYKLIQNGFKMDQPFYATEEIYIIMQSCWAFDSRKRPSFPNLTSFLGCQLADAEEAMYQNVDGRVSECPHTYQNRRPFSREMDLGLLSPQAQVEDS
The assay can be described thus: Inhibition of FLT3 N841I mutant at 1 uM. Summed up: (§1)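 Single-concentration screen on the Ambit KINOMEscan platform, run against a panel of 250–400 kinases. Per-kinase inhibition was also summarized as S(90), the fraction of kinases inhibited by more than 90%.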

Assay [2] deals with Tyrosine-protein kinase JAK1 (Homo sapiens) (UniProt P23458). The assay can be described thus: Inhibition of JAK1 JH2 pseudokinase domain at 1 uM. Summed up: as §1
The target of assay [3] is Casein kinase I isoform delta (Homo sapiens) (UniProt P48730). The assay can be described thus: Inhibition of CSNK1D at 1 uM. Summed up: (§2)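 Single-concentration screen using Ambit Bioscience KINOMEscan technology across a panel of 250–400 kinases. Per-kinase inhibition from this screen was summarized as S(90), the fraction of kinases inhibited by more than 90%.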
Assay [4] concerns the target Maternal embryonic leucine zipper kinase (Homo sapiens) (UniProt Q14680). Description: Inhibition of MELK at 1 uM. Summed up: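 Kinase-panel screen using KINOMEscan technology, with 250–400 kinases per panel. Each compound was tested at a single concentration, and inhibition of each kinase was recorded. Selectivity was summarised as S(90), the fraction of kinases inhibited by more than 90%.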

Assay [5] addresses AP2-associated protein kinase 1 (Homo sapiens) (UniProt Q2M2I8). Description: Inhibition of AAK1 at 1 uM. The procedure, abridged: (§3)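 Ambit KINOMEscan screen at a single concentration across a 250–400 kinase panel, recorded as percent inhibition. Selectivity was expressed as S(90), the fraction of kinases inhibited >90%.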
For assay [6], the target named is Activin receptor type-2A (Homo sapiens) (UniProt P27037). The assay can be described thus: Inhibition of ACVR2A at 1 uM. The procedure, abridged: as §3
Assay [7] concerns the target Ribosomal protein S6 kinase alpha-4 (Homo sapiens) (UniProt O75676). Description: Inhibition of RPS6KA4 N-terminal domain1 at 1 uM.
Assay [8] deals with Receptor tyrosine-protein kinase erbB-2 (Homo sapiens) (UniProt P04626). Description: Inhibition of ERBB2 at 1 uM. Summed up:
as §2

Assay [9] deals with Dual specificity protein kinase CLK1 (Homo sapiens) (UniProt P49759). Description: Inhibition of CLK1 at 1 uM. Summed up: as §3
For assay [10], the target named is Mitogen-activated protein kinase kinase kinase 1 (Homo sapiens) (UniProt Q13233). The assay can be described thus: Inhibition of MAP3K1 at 1 uM.
Assay [11] has as its target Serine/threonine-protein kinase SIK2 (Homo sapiens) (UniProt Q9H0K1). The assay can be described thus: Inhibition of SIK2 at 1 uM.
In assay [12] the target is Serine/threonine-protein kinase NIM1 (Homo sapiens) (UniProt Q8IY84). Description: Inhibition of NIM1 at 1 uM.
Assay [13] deals with Non-receptor tyrosine-protein kinase TYK2 (Homo sapiens) (UniProt P29597). The assay can be described thus: Inhibition of TYK2 JH2 pseudokinase domain at 1 uM.
Assay [14] deals with G protein-coupled receptor kinase 4 (Homo sapiens) (UniProt P32298). The assay can be described thus: Inhibition of GRK4 at 1 uM.
The target in assay [15] is T2, Ankyrin repeat and protein kinase domain-containing protein 1 (Homo sapiens) (UniProt Q8NFD2).
T2 sequence (whole entry): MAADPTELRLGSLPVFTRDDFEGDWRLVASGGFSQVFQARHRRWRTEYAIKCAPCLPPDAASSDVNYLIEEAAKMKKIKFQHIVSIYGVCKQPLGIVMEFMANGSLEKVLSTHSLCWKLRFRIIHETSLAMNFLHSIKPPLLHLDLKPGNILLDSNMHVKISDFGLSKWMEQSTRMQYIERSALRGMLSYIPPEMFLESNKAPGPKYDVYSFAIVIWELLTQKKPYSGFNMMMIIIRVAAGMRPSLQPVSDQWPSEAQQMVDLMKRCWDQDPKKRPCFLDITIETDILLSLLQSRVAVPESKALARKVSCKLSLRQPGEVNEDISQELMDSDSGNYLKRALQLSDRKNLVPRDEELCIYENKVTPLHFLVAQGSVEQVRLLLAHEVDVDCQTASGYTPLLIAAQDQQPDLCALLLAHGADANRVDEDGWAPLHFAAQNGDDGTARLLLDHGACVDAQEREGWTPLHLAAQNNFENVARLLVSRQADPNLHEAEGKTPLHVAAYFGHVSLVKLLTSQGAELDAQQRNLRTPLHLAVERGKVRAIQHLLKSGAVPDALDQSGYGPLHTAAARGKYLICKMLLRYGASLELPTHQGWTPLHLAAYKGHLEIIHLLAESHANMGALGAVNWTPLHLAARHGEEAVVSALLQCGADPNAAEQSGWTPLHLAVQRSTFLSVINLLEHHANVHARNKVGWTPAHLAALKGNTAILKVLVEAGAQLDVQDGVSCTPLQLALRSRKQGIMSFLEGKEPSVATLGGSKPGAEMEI
The assay can be described thus: Inhibition of ANKK1 at 1 uM.

Assay [16] concerns the target Serine/threonine-protein kinase Nek7 (Homo sapiens) (UniProt Q8TDX7). The assay can be described thus: Inhibition of NEK7 at 1 uM.

Sequence of Receptor tyrosine-protein kinase erbB-2 (Homo sapiens) (P04626 whole entry): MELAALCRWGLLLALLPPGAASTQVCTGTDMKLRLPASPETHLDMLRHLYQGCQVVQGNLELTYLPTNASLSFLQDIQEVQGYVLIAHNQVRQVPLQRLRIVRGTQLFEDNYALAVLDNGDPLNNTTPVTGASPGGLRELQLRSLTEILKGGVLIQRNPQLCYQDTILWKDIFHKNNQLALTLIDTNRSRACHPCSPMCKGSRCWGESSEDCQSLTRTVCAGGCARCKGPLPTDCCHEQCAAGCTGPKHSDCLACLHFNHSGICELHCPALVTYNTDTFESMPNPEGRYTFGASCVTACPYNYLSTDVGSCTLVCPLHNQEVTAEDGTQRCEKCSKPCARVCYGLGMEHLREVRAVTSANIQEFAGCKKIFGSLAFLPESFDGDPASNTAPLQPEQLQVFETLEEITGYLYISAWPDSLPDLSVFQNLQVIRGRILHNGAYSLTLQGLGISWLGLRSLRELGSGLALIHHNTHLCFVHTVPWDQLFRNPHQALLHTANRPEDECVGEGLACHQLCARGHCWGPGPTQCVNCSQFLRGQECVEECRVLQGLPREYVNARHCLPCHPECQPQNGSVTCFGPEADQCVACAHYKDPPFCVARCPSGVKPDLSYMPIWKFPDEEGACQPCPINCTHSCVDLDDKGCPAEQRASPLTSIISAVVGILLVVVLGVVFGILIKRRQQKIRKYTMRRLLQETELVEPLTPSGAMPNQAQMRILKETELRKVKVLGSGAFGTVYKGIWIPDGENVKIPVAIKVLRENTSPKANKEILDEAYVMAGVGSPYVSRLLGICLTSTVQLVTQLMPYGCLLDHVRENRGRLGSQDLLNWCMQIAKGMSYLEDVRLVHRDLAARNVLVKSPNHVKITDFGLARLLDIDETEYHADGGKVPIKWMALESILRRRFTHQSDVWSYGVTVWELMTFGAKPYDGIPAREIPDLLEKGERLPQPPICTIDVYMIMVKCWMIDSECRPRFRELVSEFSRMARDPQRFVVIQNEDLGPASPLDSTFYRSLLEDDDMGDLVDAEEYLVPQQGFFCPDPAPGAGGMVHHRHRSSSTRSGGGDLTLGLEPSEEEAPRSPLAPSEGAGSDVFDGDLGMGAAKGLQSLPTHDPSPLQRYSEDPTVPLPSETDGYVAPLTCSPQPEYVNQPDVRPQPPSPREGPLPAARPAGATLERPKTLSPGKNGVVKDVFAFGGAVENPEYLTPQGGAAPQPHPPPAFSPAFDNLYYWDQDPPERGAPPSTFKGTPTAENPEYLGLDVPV
Sequence of Tyrosine-protein kinase JAK1 (Homo sapiens) (P23458 whole entry, the tested form may be a part, canonical isoform): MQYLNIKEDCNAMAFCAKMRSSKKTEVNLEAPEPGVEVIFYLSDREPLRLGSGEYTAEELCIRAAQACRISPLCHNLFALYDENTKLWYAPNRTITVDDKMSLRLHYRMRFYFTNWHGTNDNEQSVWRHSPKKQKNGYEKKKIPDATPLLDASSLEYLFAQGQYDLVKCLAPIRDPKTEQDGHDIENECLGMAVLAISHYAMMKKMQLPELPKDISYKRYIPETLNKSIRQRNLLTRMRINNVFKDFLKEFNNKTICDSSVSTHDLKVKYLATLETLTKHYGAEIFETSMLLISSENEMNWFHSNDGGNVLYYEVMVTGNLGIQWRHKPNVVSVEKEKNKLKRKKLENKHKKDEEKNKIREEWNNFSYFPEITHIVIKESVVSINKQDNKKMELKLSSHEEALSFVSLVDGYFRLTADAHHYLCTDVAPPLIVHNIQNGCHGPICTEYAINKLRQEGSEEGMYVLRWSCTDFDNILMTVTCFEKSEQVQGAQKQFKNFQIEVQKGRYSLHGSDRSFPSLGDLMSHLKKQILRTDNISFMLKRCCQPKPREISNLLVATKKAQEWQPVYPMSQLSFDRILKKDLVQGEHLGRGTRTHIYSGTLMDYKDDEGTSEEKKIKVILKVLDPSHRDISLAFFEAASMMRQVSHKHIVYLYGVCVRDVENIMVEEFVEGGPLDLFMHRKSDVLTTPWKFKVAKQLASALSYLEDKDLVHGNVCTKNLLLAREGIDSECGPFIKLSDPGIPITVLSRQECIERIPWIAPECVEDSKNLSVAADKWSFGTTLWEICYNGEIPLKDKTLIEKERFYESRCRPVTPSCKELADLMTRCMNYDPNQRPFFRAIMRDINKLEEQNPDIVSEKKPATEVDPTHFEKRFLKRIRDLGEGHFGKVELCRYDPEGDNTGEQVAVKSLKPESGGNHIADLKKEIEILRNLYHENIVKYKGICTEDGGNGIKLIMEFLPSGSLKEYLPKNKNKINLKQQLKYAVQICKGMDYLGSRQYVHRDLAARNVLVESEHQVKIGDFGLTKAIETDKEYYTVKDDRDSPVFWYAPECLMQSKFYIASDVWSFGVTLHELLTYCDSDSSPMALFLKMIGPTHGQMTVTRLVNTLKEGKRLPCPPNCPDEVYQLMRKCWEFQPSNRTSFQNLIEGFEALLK
Sequence of Maternal embryonic leucine zipper kinase (Homo sapiens) (Q14680 whole entry, looked up): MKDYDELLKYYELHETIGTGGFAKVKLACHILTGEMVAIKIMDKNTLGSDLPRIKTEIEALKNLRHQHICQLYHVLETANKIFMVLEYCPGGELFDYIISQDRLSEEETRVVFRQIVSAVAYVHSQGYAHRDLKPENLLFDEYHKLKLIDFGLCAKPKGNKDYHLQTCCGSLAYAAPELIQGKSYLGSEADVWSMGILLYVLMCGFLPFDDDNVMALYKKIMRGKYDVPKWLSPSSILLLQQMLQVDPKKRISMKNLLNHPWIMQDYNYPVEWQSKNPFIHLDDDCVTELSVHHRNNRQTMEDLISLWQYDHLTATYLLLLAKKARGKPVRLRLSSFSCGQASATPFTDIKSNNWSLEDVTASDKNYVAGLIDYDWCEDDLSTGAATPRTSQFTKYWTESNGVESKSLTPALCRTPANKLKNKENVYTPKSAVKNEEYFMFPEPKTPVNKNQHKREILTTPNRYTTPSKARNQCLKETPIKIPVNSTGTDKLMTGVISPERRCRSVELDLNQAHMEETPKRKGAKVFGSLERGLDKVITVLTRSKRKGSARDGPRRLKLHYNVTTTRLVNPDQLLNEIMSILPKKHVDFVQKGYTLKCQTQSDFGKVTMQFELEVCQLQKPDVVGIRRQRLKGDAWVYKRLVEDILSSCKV
Sequence of Dual specificity protein kinase CLK1 (Homo sapiens) (P49759 whole entry, looked up): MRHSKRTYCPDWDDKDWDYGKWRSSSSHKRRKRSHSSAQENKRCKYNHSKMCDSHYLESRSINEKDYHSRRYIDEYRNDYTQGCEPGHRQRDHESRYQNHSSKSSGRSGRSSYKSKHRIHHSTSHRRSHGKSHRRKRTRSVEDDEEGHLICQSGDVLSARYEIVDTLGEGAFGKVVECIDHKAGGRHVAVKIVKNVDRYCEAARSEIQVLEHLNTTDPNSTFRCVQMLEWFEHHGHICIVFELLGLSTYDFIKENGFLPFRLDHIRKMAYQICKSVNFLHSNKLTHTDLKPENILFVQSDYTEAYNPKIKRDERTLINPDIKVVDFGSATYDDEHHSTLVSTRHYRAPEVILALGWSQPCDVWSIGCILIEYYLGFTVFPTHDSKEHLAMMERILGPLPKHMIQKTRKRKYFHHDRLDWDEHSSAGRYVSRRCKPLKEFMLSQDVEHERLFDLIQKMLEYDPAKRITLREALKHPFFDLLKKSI
Sequence of Serine/threonine-protein kinase NIM1 (Homo sapiens) (Q8IY84 whole entry, the tested form may be a part): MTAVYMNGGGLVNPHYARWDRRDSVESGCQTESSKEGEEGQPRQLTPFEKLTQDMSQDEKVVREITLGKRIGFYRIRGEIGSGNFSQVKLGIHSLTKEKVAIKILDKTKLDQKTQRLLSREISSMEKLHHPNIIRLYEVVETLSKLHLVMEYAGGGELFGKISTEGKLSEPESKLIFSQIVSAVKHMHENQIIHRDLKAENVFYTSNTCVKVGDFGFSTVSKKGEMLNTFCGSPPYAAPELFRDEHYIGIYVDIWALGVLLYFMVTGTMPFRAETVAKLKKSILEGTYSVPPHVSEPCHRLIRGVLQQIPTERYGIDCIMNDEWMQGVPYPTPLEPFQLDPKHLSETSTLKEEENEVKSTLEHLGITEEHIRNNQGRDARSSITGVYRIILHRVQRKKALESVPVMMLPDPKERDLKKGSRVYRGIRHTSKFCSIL
Sequence of Serine/threonine-protein kinase SIK2 (Homo sapiens) (Q9H0K1 whole entry, looked up): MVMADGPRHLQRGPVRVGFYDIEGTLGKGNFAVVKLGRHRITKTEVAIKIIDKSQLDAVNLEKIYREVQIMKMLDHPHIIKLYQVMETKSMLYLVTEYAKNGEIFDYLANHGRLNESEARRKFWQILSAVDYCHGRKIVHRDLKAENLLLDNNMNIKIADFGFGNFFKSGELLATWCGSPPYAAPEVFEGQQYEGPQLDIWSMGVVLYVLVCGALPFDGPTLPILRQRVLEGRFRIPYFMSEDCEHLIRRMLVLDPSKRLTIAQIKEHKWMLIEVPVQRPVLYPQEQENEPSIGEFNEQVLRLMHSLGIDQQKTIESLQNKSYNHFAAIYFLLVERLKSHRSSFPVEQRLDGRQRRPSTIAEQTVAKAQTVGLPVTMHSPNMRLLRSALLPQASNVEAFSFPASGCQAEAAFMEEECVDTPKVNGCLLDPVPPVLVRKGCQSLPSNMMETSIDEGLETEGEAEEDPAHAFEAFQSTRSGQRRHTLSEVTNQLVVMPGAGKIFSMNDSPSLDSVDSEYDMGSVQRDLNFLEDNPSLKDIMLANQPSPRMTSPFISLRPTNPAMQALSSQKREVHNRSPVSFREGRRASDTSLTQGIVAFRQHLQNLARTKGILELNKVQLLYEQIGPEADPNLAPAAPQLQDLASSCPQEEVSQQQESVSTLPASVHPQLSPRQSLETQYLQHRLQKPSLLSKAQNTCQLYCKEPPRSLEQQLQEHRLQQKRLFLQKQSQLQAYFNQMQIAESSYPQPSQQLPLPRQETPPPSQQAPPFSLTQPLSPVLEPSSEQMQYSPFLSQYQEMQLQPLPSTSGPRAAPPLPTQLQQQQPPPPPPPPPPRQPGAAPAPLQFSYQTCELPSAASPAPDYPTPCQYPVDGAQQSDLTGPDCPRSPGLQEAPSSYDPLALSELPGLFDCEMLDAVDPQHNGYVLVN

As usually defined, the inhibition is the percentage by which the read-out fell short of the control. The low end stands for a weak effect, the high end for a strong effect. For the compound `O=C(c1ccc(-c2cnc3c(c2)N(Cc2cc(Cl)ccc2C(F)(F)F)CCN3)cc1)N1CCCCC1`, the inhibition in [1], in assay [2], in assay [3], in [4], in [5] and in [6] was below 50% in each case. Moreover, the inhibition in [7], in assay [8] and in assay [9] was below 50% each time.

In the case of `CN1CCN(c2ccc(-c3cnc4c(c3)N(Cc3c(F)ccc(F)c3Cl)CCN4)cn2)CC1`, the inhibition in [1] was 83%; in assay [2], below 50%; in assay [10], below 50%; in assay [3] it was below 50%; in assay [4], below 50%; in [11], below 50%. In addition, the inhibition in [5], in [6], in [7], in [12], in [8] and in assay [13] was below 50% throughout. Moreover, the inhibition in assay [14], in assay [15], in [16] and in assay [9] was below 50% each time.

With `COC1CCN(C(=O)c2ccc(-c3cnc4c(c3)N(Cc3cc(Cl)ccc3C(F)(F)F)CCN4)cc2)CC1`, the inhibition in assay [1], in assay [2], in assay [3], in [4], in [11] and in assay [5] was below 50% each time. In addition, the inhibition in [6], in assay [7], in [8] and in [9] was below 50% each time.

`O=C(O)c1ccc(-c2cnc3c(c2)N(Cc2cc(Cl)ccc2C(F)(F)F)CCN3)cc1`: the inhibition in assay [1], in [2], in assay [3], in assay [4], in assay [5] and in assay [6] was below 50% each time. Further, the inhibition in assay [7], in [8] and in [9] was below 50% each time.

On to `FC(F)(F)c1ccc(Cl)cc1CN1CCNc2ncc(-c3ccnc(N4CCNCC4)c3)cc21`, for which the inhibition in assay [1] is 100%; in assay [2], below 50%; in assay [10] it was below 50%; in [3], below 50%; in [4], below 50%; in [11], 75%. The inhibition in [5], in assay [6], in assay [7], in [12], in assay [8] and in [13] was below 50% each time. The inhibition in assay [14], in [15], in [16] and in assay [9] was below 50% in each case.

Consider `CN1CCN(c2ccc(-c3cnc4c(c3)N(Cc3cc(Cl)ccc3Cl)CCN4)cn2)CC1`, for which the inhibition was 93% in assay [1]; below 50% in [2]; below 50% in assay [10]; below 50% in [3]; below 50% in [4]; below 50% in assay [11]. The inhibition in assay [5], in assay [6], in assay [7], in assay [12], in assay [8] and in assay [13] was below 50% each time. For the same compound, the inhibition in assay [14], in [15], in [16] and in assay [9] was below 50% throughout.

For the compound `O=C(c1ccc(-c2cnc3c(c2)N(Cc2cc(Cl)ccc2C(F)(F)F)CCN3)cc1)N1CCC(N2CCCC2)CC1`, the inhibition in [1] is 96.1%; in [2], below 50%; in [3], below 50%; in assay [4], below 50%; in assay [11] it was below 50%; in [5] it was below 50%. Also, the inhibition in [6], in assay [7], in assay [8] and in assay [9] was below 50% each time.

With `CN1CCN(c2ccc(-c3cnc4c(c3)N(Cc3cc(Cl)ccc3C(F)(F)F)CCN4)cn2)CC1`, the inhibition in assay [1], in [2], in assay [10], in assay [3], in assay [4] and in [11] was below 50% throughout. In addition, the inhibition in [5], in [6], in [7], in assay [12], in assay [8] and in [13] was below 50% in each case. The inhibition in [14], in assay [15], in [16] and in assay [9] was below 50% each time.

As for `CC(=O)N1CCN(c2cc(-c3cnc4c(c3)N(Cc3cc(Cl)ccc3C(F)(F)F)CCN4)ccn2)CC1`, the inhibition is 92% in [1]; below 50% in [2]; below 50% in assay [10]; below 50% in [3]; below 50% in assay [4]; below 50% in assay [11]. For the same compound, the inhibition in assay [5], in assay [6], in assay [7], in assay [12], in assay [8] and in [13] was below 50% throughout. Besides, the inhibition in [14], in assay [15], in assay [16] and in assay [9] was below 50% each time.
